Series [1] concerns the target T1, 5-hydroxytryptamine receptor 6 (Homo sapiens, UniProt P50406). The series is described as follows: Displacement of [3H]-LSD from human 5-HT6 receptor expressed in HEK293 cells by microbeta liquid scintillation counting. In kind it is cell-based. An outline of the steps:
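Ki values reported as the mean of two independent radioligand binding experiments.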
On the technique in general: Loss of bound radioactivity is the signal in a displacement assay; it reports binding, not function.

The species named for series [2] is Homo sapiens. The series is described as follows: Selectivity ratio of Ki for human 5-HT1A receptor expressed in HEK293 cells to Ki for human 5-HT6 receptor expressed in HEK293 cells. In kind it is cell-based.
For series [3], the species on record is Homo sapiens. The series is described as follows: Selectivity ratio of Ki for human 5-HT2A receptor expressed in HEK293 cells to Ki for human 5-HT6 receptor expressed in HEK293 cells. In kind it is cell-based.
The species named for series [4] is Homo sapiens. As to the kind of experiment: Selectivity ratio of Ki for human 5-HT7B receptor expressed in HEK293 cells to Ki for human 5-HT6 receptor expressed in HEK293 cells. In kind it is cell-based.
Series [5] addresses T1, 5-hydroxytryptamine receptor 6. As to the kind of experiment: Antagonist activity at human recombinant 5-HT6 receptor expressed in CHO cells assessed as inhibition of serotonin-induced intracellular cAMP accumulation after 30 mins by HTRF assay. In kind it is functional, cell-based. (Cyclic AMP is a second messenger, typically raised through Gs and lowered through Gi signalling.)

Series [6] can be described thus: Intrinsic clearance in rat liver microsomes at 20 uM after 15 mins in presence of NADPH-regenerating system by UPLC/MS analysis. In kind it is ADME, Microsome. Conditions: read-out: CLH. Background: Liver microsomes are a subcellular fraction often used to study metabolism.
Series [7] is described as follows: Mutagenicity in Salmonella typhimurium TA1535 at 0.2 to 16 ug/ml after 48 hrs by Ames test. Conditions: salmonella enterica subsp. enterica serovar typhimurium. In kind it is toxicity.
The nature of series [8]: Mutagenicity in Salmonella typhimurium TA98 at 0.2 to 16 ug/ml after 48 hrs by Ames test. In kind it is toxicity. Conditions: salmonella enterica subsp. enterica serovar typhimurium.
Series [9] is described as follows: Mutagenicity in Salmonella typhimurium TA1537 at 0.2 to 16 ug/ml after 48 hrs by Ames test. In kind it is toxicity. Conditions: salmonella enterica subsp. enterica serovar typhimurium.
A short description of series [10]: Toxicity in Sprague-Dawley rat assessed as effect on locomotory activity at 0.1 to 1 mg/kg, ip measured for 5 mins by open field test. In kind it is organism-based. Conditions: in vivo.
The subject of series [11] is Rattus norvegicus. As to the kind of experiment: Antianxietic activity in Wistar rat assessed as increase in number of licks accepted at 0.1 to 1 mg/kg, ip measured for 5 mins by Vogel conflict drinking test. In kind it is functional, organism-based.
For series [12], the system named is Rattus norvegicus. As to the kind of experiment: Antianxietic activity in Wistar rat assessed as increase in number of shocks accepted at 0.1 to 1 mg/kg, ip measured for 5 mins by Vogel conflict drinking test. In kind it is functional, organism-based.
The target in series [13] is Muscarinic acetylcholine receptor M5 (Homo sapiens) (UniProt P08912). The series is described as follows: Displacement of [3H]4-DAMP from human recombinant muscarinic M5 receptor expressed in CHO cells after 60 mins by scintillation counting. In kind it is cell-based.
Muscarinic acetylcholine receptor M5 (Homo sapiens), sequence (P08912 whole entry): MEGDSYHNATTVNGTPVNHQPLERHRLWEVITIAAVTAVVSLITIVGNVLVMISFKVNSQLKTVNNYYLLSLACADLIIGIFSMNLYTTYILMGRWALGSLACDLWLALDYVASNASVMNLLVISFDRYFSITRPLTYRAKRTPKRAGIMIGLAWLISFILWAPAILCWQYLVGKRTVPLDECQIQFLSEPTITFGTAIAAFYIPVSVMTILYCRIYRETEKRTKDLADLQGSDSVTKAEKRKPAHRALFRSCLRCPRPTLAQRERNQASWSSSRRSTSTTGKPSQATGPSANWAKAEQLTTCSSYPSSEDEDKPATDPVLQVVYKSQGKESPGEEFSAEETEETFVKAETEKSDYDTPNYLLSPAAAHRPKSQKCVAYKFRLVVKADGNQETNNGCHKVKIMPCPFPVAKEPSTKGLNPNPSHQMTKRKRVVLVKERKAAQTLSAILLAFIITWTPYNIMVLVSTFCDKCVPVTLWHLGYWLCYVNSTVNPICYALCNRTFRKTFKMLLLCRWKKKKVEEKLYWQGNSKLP
The test system of series [14] is Rattus norvegicus. The series is described as follows: Antidepressant activity in Sprague-Dawley rat assessed as reduction in immobility time at 0.1 mg/kg, ip adminstered 60 mins prior to testing measured for 5 mins by forced swimming test. In kind it is functional, organism-based. An outline of the steps: (§1)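 Modified forced swim test in rats with i.p. dosing. Immobility time and climbing time were scored. Data are mean ± SEM, n = 7–8 animals per group, compared against the vehicle-treated group.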

The subject of series [15] is Rattus norvegicus. The series is described as follows: Antianxietic activity in Wistar rat assessed as increase in number of licks accepted at 0.3 to 3 mg/kg, ip measured for 5 mins by Vogel conflict drinking test. In kind it is functional, organism-based.
Series [16] relates to Rattus norvegicus. As to the kind of experiment: Antianxietic activity in Wistar rat assessed as increase in number of shocks accepted at 0.3 to 3 mg/kg, ip measured for 5 mins by Vogel conflict drinking test. In kind it is functional, organism-based.
The test system of series [17] is Rattus norvegicus. As to the kind of experiment: Antidepressant activity in Sprague-Dawley rat assessed as increase in climbing time at 0.1 mg/kg, ip adminstered 60 mins prior to testing measured for 5 mins by forced swimming test. In kind it is functional, organism-based. An outline of the steps: as §1

Active and inactive are the calls of the source. The rule behind the calls is not given here.

T1 sequence (P50406 whole entry): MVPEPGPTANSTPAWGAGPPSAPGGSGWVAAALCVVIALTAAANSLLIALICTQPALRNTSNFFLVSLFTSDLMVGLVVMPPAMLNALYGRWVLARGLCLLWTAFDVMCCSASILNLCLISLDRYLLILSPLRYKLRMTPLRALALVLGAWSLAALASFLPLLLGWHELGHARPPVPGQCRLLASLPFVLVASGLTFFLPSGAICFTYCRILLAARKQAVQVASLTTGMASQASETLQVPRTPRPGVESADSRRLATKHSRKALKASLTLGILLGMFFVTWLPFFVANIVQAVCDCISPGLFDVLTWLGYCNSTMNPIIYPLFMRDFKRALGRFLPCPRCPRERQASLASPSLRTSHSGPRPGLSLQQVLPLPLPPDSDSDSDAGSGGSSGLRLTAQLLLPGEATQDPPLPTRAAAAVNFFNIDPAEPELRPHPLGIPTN

In series [1], `COc1ccc2c(c1)c(C1=CCNCC1)cn2S(=O)(=O)c1ccc2cccnc2c1` had a Ki of 2 nM. Moreover, the Ratio Ki in the series filed under Homo sapiens [2], in the series listed under Homo sapiens [3] and in the series listed under Homo sapiens [4] was 70 throughout. In addition, the Kb in series [5] came out at 4.4 nM. In addition, the microsomal CLint at 20 µM in [6] was determined as 18 µL/min/mg. The Activity entry in series [7], in series [8], in series [9] and in series [10] was “Non-Toxic” in each case. Further, the result with Rattus norvegicus [11] and in the series on Rattus norvegicus [12] was inactive.

For `COc1ccc2c(c1)c(C1=CCNCC1)cn2S(=O)(=O)c1cncc2ccccc12`, in series [1], the inhibitory constant (Ki) was 3 nM. Moreover, the Ratio Ki in the series filed under Homo sapiens [2], in the series filed under Homo sapiens [3] and in the series listed under Homo sapiens [4] was 70 throughout. Moreover, the Kb in [5] came to 5.6 nM. The inhibition in [13] worked out at 3%. In addition, the microsomal CLint at 20 µM in series [6] came out at 10 µL/min/mg. In addition, the Activity entry in series [7], in series [8], in series [9] and in [10] was “Non-Toxic” throughout. The result in the series on Rattus norvegicus [14] and in the series with Rattus norvegicus [17] was Active. In addition, the outcome with Rattus norvegicus [15] and in the series with Rattus norvegicus [16] was inactive.

Broadly, the Ki is a dissociation constant, usually derived from enzyme kinetics or from competition with a known ligand. Higher therefore signals a looser hold on the target. In general, Kb refers to the affinity of an antagonist, worked out from how it opposes an agonist. One may read the inhibition as the share of the control response that was lost under treatment.

Source of the values: ChEMBL document CHEMBL4425120, “N1-Azinylsulfonyl-1H-indoles: 5-HT6 Receptor Antagonists with Procognitive and Antidepressant-Like Properties” (ACS Med Chem Lett, 2016).
